Shown are actives, neighbours in structure and some others; about 2.7% of the full set was active somewhere.
CHO parental Ca: ATP-evoked calcium signal inhibitors, parental CHO, primary screen, counter-screen for OX1R antagonist project, cell-based, fluorescence, Fluo-8 calcium dye; parental CHO-K1, ATP-induced calcium, Fluo-8 fluorescence; inhibition, % at 5.6 µM; 0.63% of 330,000 active;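 active means inhibition above that plate's mean sample inhibition plus 3 SD, cut at about 26% in these data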;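 further: 0% = ATP-challenged DMSO wells and 100% = DMSO wells without ATP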
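material = parental CHO cells | also added = ATP as calcium-mobilizing challenge | dosing = single point at 5.6 µM | detection = intracellular calcium via Fluo-8 no-wash fluorescent dye | read-out = % inhibition | benchmarks = low control ATP plus DMSO, high control DMSO only | repeats = one well per compound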
OXTR potentiate: human OXTR potentiators, primary screen, fluorescence, CHO-OTR cells, Fluo-8 calcium; 0.061% of 320,000 active; AID 2445, 2010; Fluo-8 calcium fluorescence, potentiator mode; 0% = oxytocin EC15, 100% = EC100; Oxytocin receptor (Homo sapiens), P30559; activation, % at 3 µM;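 active means activation above that plate's cutoff, the mean activation of tested compounds plus 3 SD, cut at about 6.6% in these data, passing the limit was not always enough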;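 further: 100% uses oxytocin at 75 nM as the full agonist control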
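Material: CHO-OTR cells, human receptor; compound dosing: single dose, 3.0 µM nominal final compound concentration; schedule: 6 min compound pre-incubation at room temperature, 100 s kinetic read; measured by: kinetic Fluo-8 calcium fluorescence; read-out basis: % activation vs EC15 and EC100 oxytocin; controls: EC15 oxytocin alone as 0%, 75 nM oxytocin as 100%; replicates: singlicate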
OXTR ag: human OXTR agonists, primary screen, fluorescence, CHO-OTR cells, Fluo-8 calcium | Oxytocin receptor (Homo sapiens), P30559 | Fluo-8 calcium fluorescence; normalized: DMSO 0%, oxytocin 100% | AID 2435, 2010 | 0.32% of 320,000 active | activation, % at 3 µM;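 active means activation above the mean of all tested compounds plus 3 SD, cutoff set per screening run, cut at about 20% in these data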;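 further: peak over basal fluorescence ratio from a 100 s FLIPR kinetic read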
OX1R antag-1: antagonists of human orexin 1 receptor (OX1R); inhibition, % at 6.6 µM; 1.8% of 330,000 active; Orexin/Hypocretin receptor type 1 (Homo sapiens), O43613; AID 485270, 2010; OX1R-expressing cells, FRET antagonist read-out; in the data active means inhibition mostly above about 38%, no sharp cut-off; inactive means mostly below about 40%;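 further: 0% = agonist challenge alone and 100% = reference antagonist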
OX1R antag-2: OX1R (HCRTR1) antagonists, primary screen, fluorescence, CHO/OX1R cells, Fluo-8 calcium, orexin A; Orexin/Hypocretin receptor type 1 (Homo sapiens), O43613; Fluo-8 calcium fluorescence; inhibition, % at 5 µM; 0.43% of 330,000 active;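 active means inhibition above its plate's threshold, mean inhibition of all tested compounds on the plate plus 3 SD, cut at about 37% in these data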;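 further: 0% = orexin A challenge wells and 100% = SB-334867-A antagonist wells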
V1R ag counter: agonists of human V1a receptor, primary screen, counter-screen for OXTR agonist project, fluorescence, CHO-V1R cells. AID 2797, 2010. activation, % at 3 µM. Fluo-8 calcium fluorescence, agonist mode; 0% DMSO, 100% 3 nM vasopressin. Vasopressin V1a receptor (Homo sapiens), P37288. 0.25% of 320,000 active;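 active means activation above the mean activation of all tested compounds plus 3 SD, per screening run, cut at about 20% in these data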;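 further: signal is peak over basal fluorescence ratio across a 100 second FLIPR read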
Target sequence (P37288 whole entry, looked up): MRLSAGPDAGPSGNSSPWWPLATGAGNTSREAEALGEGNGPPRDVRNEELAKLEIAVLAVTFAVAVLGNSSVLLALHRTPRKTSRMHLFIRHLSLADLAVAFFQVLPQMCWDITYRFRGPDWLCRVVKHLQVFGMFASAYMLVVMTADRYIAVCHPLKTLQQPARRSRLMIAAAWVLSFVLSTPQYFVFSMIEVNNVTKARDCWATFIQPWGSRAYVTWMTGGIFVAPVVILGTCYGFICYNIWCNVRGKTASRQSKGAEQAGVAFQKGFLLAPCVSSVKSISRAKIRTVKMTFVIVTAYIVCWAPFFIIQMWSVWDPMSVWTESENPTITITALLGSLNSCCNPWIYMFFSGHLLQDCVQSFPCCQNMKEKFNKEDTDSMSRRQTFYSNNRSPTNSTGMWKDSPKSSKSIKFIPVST
* marks the source's active call; other numbers are inactive results.

SMILES	CHO parental Ca	OXTR potentiate	OXTR ag	OX1R antag-1	OX1R antag-2	V1R ag counter
Cc1cc(C)cc(NC(=O)c2ccc(CSc3nnc(C)s3)cc2)c1	-3	-5	-3	8	-1	2
Cc1cc(C(=O)Nc2cccc(/C=C/C(=O)O)c2)c(C)o1	-1	4	1	6	7	1
CCOC(=O)c1ccc(NC(=O)c2nc[nH]c2C(=O)N(C)Cc2ccccc2)cc1	-18	-8	0	57*	-7	0
COC(=O)c1c(C)nc2nonc2c1N	5	-10	-1	65*	-4	0
CC(C)N(C(=O)CS(=O)(=O)c1ccc(Cl)c(Cl)c1)C(C)C	-9	-9	-1	34	9	0
CCC(CO)Oc1cc(NCc2ccc(C(C)(C)C)cc2)c2ncn(C(C)C)c2c1 (configuration not stated)	50*	-5	8	14	50	8
Cc1cc(Cl)ccc1NC(=S)NCCC(c1ccccc1)c1ccccc1	37*	-22	0	52	45*	7
NC(=O)c1oc2ccccc2c1NC(=O)c1nc2ccccc2s1	-22	-10	1	23	-12	1
O=C(N/N=C/c1cc(Br)cc(Cl)c1O)c1ccc2c(c1)OCO2	-5	4	1	22	-18	1
Brc1ccc2ncnc(NCc3ccccc3)c2c1	13	-21	13	64	28	9
O=C(NC1CCC(O)CC1)c1cccc2cccnc12 (configuration not stated)	0	-11	-1	7	-18	0
CN(c1ccccc1)S(=O)(=O)c1cccc(NC(=O)CN2CCCc3ccccc32)c1	33*	-7	-1	24	12	0
CCCCS(=O)(=O)N1CCN(S(=O)(=O)c2ccc(Cl)s2)CC1	-9	-6	0	3	-8	2
O=C(CN1CCOCC1)NNC(=O)c1ccc([N+](=O)[O-])cc1	-1	1	1	43*	-3	1
CCN(C(=O)c1cc2c(s1)-c1ccccc1OC2)c1cc(OC)ccc1OC	35*	-22	0	14	-8	1
Cc1ccc(C(=O)N/N=C\c2ccc([N+](=O)[O-])o2)cn1	-15	7	1	70*	-6	1
CC(C)CCNC(=O)C1CC(c2ccc(C(F)(F)F)cc2)=NO1 (configuration not stated)	52*	-11	6	53	-4	9
CC(=O)c1sc(NC(=O)COc2ccc(C(C)C)c(C)c2)nc1C	-17	-3	1	11	-20	-1
CCOC(=O)c1cc2c(=O)n3ccccc3nc2n(CCCOC)c1=NC(=O)c1cccnc1	0	-16	0	47	-2	0
O=C(O)c1cccc(Nc2ncnc3ccccc23)c1	0	3	0	2	-6	1
Cc1noc(C)c1CN1C(=O)c2ccc([N+](=O)[O-])cc2C1=O	-5	-5	1	53*	-15	1
Cc1cc(Cl)c(S(=O)(=O)N2CCCCCC2)cc1OCC(=O)NC1CCCCC1	78*	-8	9	13	14	7
COc1ccc(OC)c(S(=O)(=O)N2CCCC(C(=O)NCCN3CCOCC3)C2)c1 (configuration not stated)	-3	-3	0	6	-5	0
O=C(OCc1cccc([N+](=O)[O-])c1)c1cc(=O)[nH]c2ccccc12	-12	-6	0	2	-20	2
CC(C)Oc1ccc(/C=N/NC(=O)c2nnn(-c3nonc3N)c2CN(C)c2ccccc2)cc1	-6	-9	6	56*	22	6
SMILES	CHO parental Ca	OXTR potentiate	OXTR ag	OX1R antag-1	OX1R antag-2	V1R ag counter
CCN(C(=O)COc1cc(=O)n(CC)c2ccccc12)c1cccc(Cl)c1	-12	-11	1	47*	-31	2
COc1ccc(CC(=O)NC2CCSc3ccccc32)c(OC)c1 (configuration not stated)	-8	-6	0	30	-17	-1
Cc1c(C2(O)CCCCC2)[nH]c2cc(C(F)(F)F)ccc12	65*	-8	1	71*	91*	4
Cc1ccc2[nH]c3c(NCc4ccco4)ncnc3c2c1	-6	-12	16	50*	-6	12
CCn1cc(C(=O)NCC(OC)OC)c(=O)c2cc(S(=O)(=O)N3CCC(C)CC3)ccc21	3	-1	-1	18	-5	0
CCN(C(=O)CN1C(=O)NC(c2ccccc2)(c2ccc(C)c(C)c2)C1=O)C1CCCCC1 (configuration not stated)	-43	-9	-2	11	-38	0
O=C(O)C1=CC[C@@H](c2ccc(Cl)cc2)N(S(=O)(=O)c2ccc(Cl)cc2)[C@H]1c1cccc(Cl)c1	78*	-20	-2	85*	37	-1
CCCCCC(=O)Nc1ccc(-c2csc(N)n2)cc1	10	-5	0	-10	-10	-1
Nc1ccc(S(=O)(=O)NCC(=O)OC2CCOC2=O)cc1[N+](=O)[O-] (configuration not stated)	-5	1	2	14	-8	0
N#CCSc1ccccc1NC(=O)CN1C(=O)C(=O)N(Cc2ccccc2)C1=O	-12	-6	2	8	-9	4
CCOC(=O)CC(=O)CSc1nc(N)c(C#N)c(-c2ccc(Cl)cc2)c1C#N	9	-5	2	15	2	1
Cc1ccc(NC(=O)NCC2CC2(Cl)Cl)cc1 (configuration not stated)	-7	-4	-1	29	-20	0
COc1ccc2nc3n(c(=O)c2c1)-c1ccccc1C(=O)NC3Cc1ccccc1 (configuration not stated)	-6	-3	1	3	-25	0
O=[N+]([O-])c1ccc(/C=N/Nc2ccc3ccccc3c2)o1	42*	-18	12	30	37	9
CNc1cc(CSC)nc(SCc2ccc(Cl)c(Cl)c2)n1	-17	-8	0	49*	55*	1

Source: PubChem BioAssay
